Source: ChEMBL document CHEMBL3124751, “The versatile nature of the 6-aminoquinolone scaffold: identification of submicromolar hepatitis C virus NS5B inhibitors” (J Med Chem, 2014)

Experiments:
[1] = Selectivity index, ratio of CC50 for human Huh5-2 cells to EC50 for Hepatitis C virus genotype 1b I389luc-ubi-neo/NS3-3'/5.1 replicon in Huh 5-2 cells; assay type: toxicity, cell-based; settings: read-out: Ratio CC50/EC50
Outline: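 Huh 5-2 replicon cells seeded at 6,500/well, overnight at 37 °C; compound dilution series (four-step 1:5 screen, eight-step 1:2 dose-response), 72 h. Antiviral: luciferase luminescence versus untreated controls. Parallel anti-metabolic: 5% MTS 1.5 h, absorbance 498 nm. EC50, CC50 from dose-response curves, means of at least three independent experiments; SI = CC50/EC50.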

[2] = Inhibition of Hepatitis C virus genotype 1b HC-J4 recombinant N-terminal histidine tagged truncated NS5B polymerase lacking C-terminal 21 amino acids assessed as standard-primer dependent elongation reaction using poly rA/U12 as template after 1 hr by liquid scintillation counting analysis; design: species or system Hepatitis C virus isolate HC-J4
Outline: (§1)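 Construct is His-tagged HC-J4 NS5B CΔ21, Ni-NTA purified. Poly rA/U12 primer-dependent elongation run 1 h at 30 °C, then stopped with chilled 5% TCA/0.5 mM pyrophosphate. Products collected on GF-B filters and counted by scintillation. Activity expressed relative to DMSO control. Screen at 25 μM. IC50 from 8–12 concentrations in duplicate, two independent experiments, by nonlinear regression.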

[3] = system: Hepatitis C virus; assay: Antiviral activity against Hepatitis C virus genotype 1b I389luc-ubi-neo/NS3-3'/5.1 replicon in Huh 5-2 cells assessed as inhibition of replicon replication after 72 hrs by replicon system assay; assay type: functional, organism-based, Hepacivirus hominis; settings: Huh-5-2, 72 h
Outline: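 Huh 5-2 replicon cells seeded at 6 500 cells/well one day before compound in DMEM with 10% FCS, 1% non-essential amino acids, 1% penicillin/streptomycin, no Geneticin. Four-step 1-to-5 or eight-step 1-to-2 dilutions, 72 h at 37 °C, 5% CO₂. Luciferase luminescence read after lysis, as % of untreated controls. EC50/EC90 from dose-response curves, means of at least three independent experiments.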

[4] = Cytostatic activity against human Huh5-2 cells assessed as cell viability after 72 hrs by MTS assay; assay type: cell-based; settings: huh-5-2, 72 h
Outline: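 Huh 5-2 cells carry genotype 1b I389luc-ubineo/NS3-3'/5.1 replicon, maintained with 2% Geneticin. Seeded at 6 500 cells/well in Geneticin-free assay medium, overnight. Four-step 1:5 dilution screen or eight-step 1:2 series, 72 h at 37 °C. 5% MTS for 1.5 h, absorbance at 498 nm as % of untreated. CC50 from dose-response, mean of ≥3 independent experiments.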

[5] = system: Hepatitis C virus isolate HC-J4; assay: Inhibition of Hepatitis C virus genotype 1b HC-J4 recombinant N-terminal histidine tagged truncated NS5B polymerase lacking C-terminal 21 amino acids assessed as standard-primer dependent elongation reaction using poly rA/U12 as template at 25 uM after 1 hr by liquid scintillation counting analysis; outline: as §1
[6] = Selectivity index, ratio of CC50 for human Huh-9-13 cells to EC50 for Hepatitis C virus genotype 1b I389luc-ubi-neo/NS3-3'/5.1 replicon in Huh-9-13 cells; assay type: toxicity, cell-based; settings: read-out: Ratio CC50/EC50
Outline: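 Huh 9-13 replicon cells, setup and 72 h compound exposure as for Huh 5-2; CC50 by MTS in parallel. Antiviral readout: replicon RNA by one-step RT-qPCR of cell-to-cDNA lysates (300 nM each primer, 60 nM probe; 40 cycles), expressed as percentage of untreated controls to give EC50; SI = CC50/EC50.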

[7] = Cytotoxicity against human Huh-9-13 cells assessed as alteration in cell morphology by microscopic analysis; assay type: cell-based
[8] = Cytostatic activity against human Huh-9-13 cells assessed as cell viability after 72 hrs by MTS assay; assay type: cell-based
Outline: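 Huh 9–13 subgenomic replicon cells seeded at 6 500 cells/well in DMEM with 10% FCS, 1% non-essential amino acids, 1% penicillin/streptomycin, then incubated overnight. Compound dilution series given, 72 h at 37 °C, 5% CO₂. Medium replaced with 5% MTS in phenol red-free medium for 1.5 h. Absorbance read at 498 nm as % of untreated. CC50 taken from dose-response, mean of ≥3 independent experiments.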

[9] = system: Hepatitis C virus; assay: Antiviral activity against Hepatitis C virus genotype 1b I389luc-ubi-neo/NS3-3'/5.1 replicon in Huh 9-13 cells assessed as reduction in replicon RNA level after 72 hrs by RT-PCR analysis; assay type: functional, organism-based, Hepacivirus hominis
[10] = Binding affinity to Hepatitis C virus isolate Con1 C-terminal hexahistidine fusion-tagged NS5B polymerase ectodomain by surface plasmon resonance assay
Outline: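 Con1 NS5B ectodomain (C-terminal His6) amine-coupled to CM5 chip at 4–5 kRU from 10 mM MES pH 6.0. Running buffer TBS-P (20 mM Tris pH 7.4, 130 mM NaCl, 0.05% Tween20, 5% DMSO). Compound injected 60 s at 30 μL/min, two-fold series 6–200 μM. Reference/blank subtraction, solvent correction; KD from global 1:1 Langmuir fit.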

[11] = Binding affinity to Hepatitis C virus truncated NS5B polymerase lacking C-terminal 21 amino acids after 5 mins by fluorescence quenching assay; design: species or system Hepacivirus hominis
Outline: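 NS5B CΔ21 at 1 μM final in 50 mM Tris-HCl pH 7.8, 50 mM NaCl, 10% glycerol, 10% DMSO, 0.5 mM MnCl2. Serially diluted compound or DMSO, 5 min at room temperature. Intrinsic fluorescence excitation 280 nm, emission 330 nm; buffer-plus-compound background subtracted. KD fitted to ΔF/ΔFmax = [compound]total/(KD + [compound]total).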

Structure (SMILES) | selectivity ratio [1] | IC50 [2] | EC50 [3] | CC50 [4] | inhibition [5] | EC90 [3] | selectivity ratio [6] | Activity [7] | CC50 [8] | EC50 [9] | Kd [10] | Kd [11]
CCOC(=O)c1cn(Cc2ccc(Cl)cc2)c2cc(N3CCN(c4ccccn4)CC3)c(N)cc2c1=O | > 6.2 | 3060 nM | 31.3 µM | > 193 µM | – | – | – | – | – | – | – | –
Cc1ccc(COC(=O)c2cn(Cc3ccc(C(F)(F)F)cc3F)c3cc(Cl)c(N)cc3c2=O)cc1 | – | 154 nM | 72.3 µM | > 192 µM | > 50% | > 192 µM | – | – | – | – | – | –
Nc1cc2c(=O)c(C(=O)OCc3ccc(Cl)cc3)cn(Cc3ccc(Cl)cc3)c2cc1N1CCN(c2nc3ccccc3s2)CC1 | – | 138 nM | 8.6 µM | > 169 µM | > 50% | – | – | – | – | – | – | –
Nc1cc2c(=O)c(C(=O)OCc3ccc(Cl)cc3)cn(Cc3ccc(Cl)cc3)c2cc1N1CCN(c2cccc(C(F)(F)F)c2)CC1 | – | 6130 nM | 23.8 µM | > 147 µM | > 50% | 94.6 µM | – | – | – | – | – | –
Nc1cc2c(=O)c(C(=O)OCc3ccc(Cl)cc3)cn(Cc3ccc(Cl)cc3)c2cc1N1CCN(c2ccccn2)CC1 | > 111 | 69 nM | 2.2 µM | > 244 µM | > 50% | 13.5 µM | > 54 | Toxic | > 163 µM | 3.03 µM | – | –
Nc1cc2c(=O)c(C(=O)O)cn(Cc3ccc(Cl)cc3)c2cc1N1CCN(c2ccccn2)CC1 | – | 23700 nM | 7.3 µM | > 204 µM | – | – | – | – | – | – | – | –
Cc1ccccc1COC(=O)c1cn(Cc2ccc(C(F)(F)F)cc2F)c2cc(Cl)c(N)cc2c1=O | 6.8 | 1410 nM | 1.5 µM | 10.5 µM | > 50% | – | – | – | – | – | – | –
COc1cc2c(=O)c(C(=O)OCc3ccc(C)cc3)cn(Cc3ccc(C(F)(F)F)cc3F)c2cc1OC | 21 | 211 nM | 2.02 µM | 42.3 µM | – | 4.7 µM | – | – | – | – | – | –
Nc1cc2c(=O)c(C(=O)OCc3ccc(Cl)cc3)cn(Cc3ccc(Cl)cc3)c2cc1Cl | – | – | > 200 µM | > 200 µM | – | > 200 µM | – | – | – | – | – | –
Nc1cc2c(=O)c(C(=O)OCc3ccc(Cl)cc3)cn(Cc3ccc(Cl)cc3)c2cc1N1CCNCC1 | 2.3 | 67 nM | 1.7 µM | 3.7 µM | > 50% | – | – | – | – | – | – | –
CN1CCN(c2cc3c(cc2N)c(=O)c(C(=O)OCc2ccc(Cl)cc2)cn3Cc2ccc(Cl)cc2)CC1 | 1.2 | 40 nM | 2.7 µM | 2.8 µM | > 50% | – | – | – | – | – | 14 µM | 1200 nM
